Screening results from PubChem.
STEP block – inhibitors of human striatal-enriched phosphatase STEP | AID 588621 | inhibition, % at 20 µM | recombinant STEP, OMFP fluorogenic substrate, fluorescence | actives 0.25% (n = 360,000);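 active means inhibition at 20 µM, scaled per plate between control wells, above about 37%, limit read from the data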;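 further: 0% = DMSO with enzyme and substrate and 100% = substrate only without enzyme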
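material = STEP tyrosine phosphatase | reagent = fluorogenic phosphatase substrate OMFP at 25 µM final | doses = single compound dose of 20 µM, 1% DMSO final | schedule = 20 min reaction, room temperature, in the dark | measured by = fluorescence, 480/540 nm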
LMPTP block – blocks human LMPTP phosphatase; actives 0.22% (n = 360,000); P24666; AID 651560; inhibition, % at 20 µM; recombinant LMPTP-A, OMFP fluorogenic substrate, fluorescence intensity;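 active means compounds that cut the enzyme signal by at least half of the control window in the single-dose screen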;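 further: plate controls were DMSO wells with enzyme plus substrate for no effect and substrate without enzyme for full effect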
Target sequence (P24666 whole entry, looked up): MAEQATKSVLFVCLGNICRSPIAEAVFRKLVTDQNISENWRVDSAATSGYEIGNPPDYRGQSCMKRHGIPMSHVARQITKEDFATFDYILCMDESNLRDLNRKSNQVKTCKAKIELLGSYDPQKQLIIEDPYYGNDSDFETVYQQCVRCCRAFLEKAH
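Assay system: LMPTP-A phosphatase enzyme | Input: 0.625 nM enzyme | Also added: Fluorogenic phosphatase substrate OMFP at 400 µM final | Compound dosing: One test concentration per compound, 20 µM, with 3% DMSO overall | Schedule: 50 min enzyme reaction at room temperature, protected from light | Signal: Fluorescence intensity | Benchmarks: no-enzyme and uninhibited controls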
Scp-1 inhibitor – blocks human Scp-1 phosphatase activity; Q9GZU7; Recombinant Scp1, phosphopeptide, malachite green phosphate absorbance; inhibition, % at 20 µM; actives 0.88% (n = 340,000);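 active means inhibition above about 50% at 20 µM, limit read from the data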;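 further: plate controls were DMSO wells with enzyme for no effect and wells lacking enzyme for full effect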
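Test system – truncated SCP-1 phosphatase (76-261aa) · Reagent – Phosphorylated 17-residue peptide substrate · Incubation – 45 min room-temperature reaction, 5 min colour, 30 min stabiliser · Detection – colorimetric phosphate reagent with accelerator and stabiliser, absorbance at 630 nm · Measure – % inhibition at 20 µM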
SUMO1 PPI mod – alters human SUMO1 binding to SIM partners; P63165; SUMO1 binding to a labelled peptide, TR-FRET, 1 h; actives 0.33% (n = 360,000); inhibition, % at 20 µM; in the data active means inhibition above about 37%
Target sequence (P63165 whole entry, looked up): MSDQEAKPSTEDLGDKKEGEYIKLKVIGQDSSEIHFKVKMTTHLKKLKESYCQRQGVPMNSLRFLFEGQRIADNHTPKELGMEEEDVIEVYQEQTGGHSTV
DNMT1 block – DNMT1 (human) enzyme inhibition; actives 0.83% (n = 360,000); AID 588458; inhibition (reported as % activation of signal), % at 10 µM; P26358; DNMT1 molecular beacon, Hinp1I cleavage, fluorescence; in the data active means inhibition above about 50%
Casp6 inh – inhibitors of human caspase-6; purified caspase-6, Z-VEID-R110 cleavage fluorescence; actives 0.53% (n = 350,000); inhibition, % at 12.5 µM;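 active means mean inhibition across replicates at least about 35%, with every replicate also reaching that limit, limit read from the data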;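 further: 0% = median of neutral control wells and 100% = no fluorescence left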
Target sequence (P55212 24-179 limits assumed): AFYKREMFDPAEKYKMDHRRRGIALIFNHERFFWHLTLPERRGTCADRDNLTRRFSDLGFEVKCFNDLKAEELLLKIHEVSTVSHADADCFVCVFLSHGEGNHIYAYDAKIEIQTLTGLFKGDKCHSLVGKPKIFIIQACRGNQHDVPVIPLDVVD
Target sequence (P55212 194-293 limits assumed): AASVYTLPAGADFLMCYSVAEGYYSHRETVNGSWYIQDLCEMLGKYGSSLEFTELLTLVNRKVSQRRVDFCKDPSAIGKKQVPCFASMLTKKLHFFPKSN
Scp-1 conf – confirmation of human Scp-1 phosphatase inhibitors; recombinant SCP-1 catalytic domain, phosphate release, malachite green absorbance; inhibition, % at 20 µM; actives 61% (n = 2,500); shares compounds with Scp-1 inhibitor;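 further: plate controls were DMSO with enzyme for no effect and buffer wells lacking enzyme for full effect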
Scp-1 MG ctr – interferes with malachite green readout, flagging false Scp-1 hits; shares compounds with Scp-1 inhibitor; Colorimetric interference counterscreen, malachite green absorbance 630 nm; apparent inhibition (interference), % at 20 µM; 2,500 tested, under 10 active;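 further: compounds added after enzyme reaction finished so only phosphate colour detection is probed; plate controls were DMSO wells with completed Scp-1 reaction for no effect and substrate wells lacking enzyme for full effect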
Scp1 DSF – Scp-1 (human) binding by thermal shift; shares compounds with Scp-1 inhibitor; Recombinant SCP1, Sypro Orange thermal shift Tm; thermal shift relative to vanadate control, % at 40 µM; actives 25% (n = 1,500); AID 540329;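 active means substances whose mean melting-temperature shift, as a percentage of the reference inhibitor's shift, reaches about 5.3%, limit read from the data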;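 further: 0% = Tm of DMSO wells and 100% = Tm with sodium orthovanadate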
Numbers without * were called inactive. Rows were chosen to be rich in hits. Some 1.7% of all compounds tested hit in one or more screens of this group.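 How the source made its calls, unless noted: active means inhibition of at least 30% at 20 µM; inactive means the rest.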

CCSc1nnc(NC(=O)C2CC=CCC2C(=O)O)s1 (stereo unspecified) was read as STEP block 12, LMPTP block 0, Scp-1 inhibitor 87*, SUMO1 PPI mod 5, DNMT1 block 27, Scp-1 conf 53*, Scp-1 MG ctr -8 and Scp1 DSF -5.
For Cc1nc2ccc(NS(=O)(=O)c3ccc(F)cc3)cc2s1 the results were STEP block 2, LMPTP block 0, Scp-1 inhibitor -4, SUMO1 PPI mod 0, DNMT1 block 0 and Casp6 inh -1.
Screening COc1cc(/C=C/C(=O)O)cc(S(=O)(=O)NNC(=O)c2cc(C)oc2C)c1OC returned STEP block -1, LMPTP block -1, Scp-1 inhibitor 53*, SUMO1 PPI mod 4, DNMT1 block 18, Casp6 inh 14, Scp-1 conf 49*, Scp-1 MG ctr 3 and Scp1 DSF -3.
Screening COc1ccc(/C=N/n2c(=O)[nH]c3c([nH]c4ccc(C)cc43)c2=O)cc1CN1CCOCC1 returned STEP block -2, LMPTP block 0, Scp-1 inhibitor -6, SUMO1 PPI mod -12, DNMT1 block -6 and Casp6 inh 1.
CCOc1ccc(/C=C2\SC(=S)N(CCC(=O)Nc3ccc(C(=O)O)cc3)C2=O)cc1 was read as STEP block 45*, LMPTP block 67*, Scp-1 inhibitor 88*, SUMO1 PPI mod 31, DNMT1 block 62*, Casp6 inh 0, Scp-1 conf 60*, Scp-1 MG ctr -20 and Scp1 DSF 5.
For CC[N+]1(CC)CC2CCC(C)(C1)C2(C)C (stereo unspecified) the results were STEP block -4, LMPTP block -1, Scp-1 inhibitor 53*, SUMO1 PPI mod 3, DNMT1 block 0, Casp6 inh -1, Scp-1 conf 88*, Scp-1 MG ctr -18 and Scp1 DSF -6.
CC(=O)c1nnn(-c2ccccc2C#N)c1C was read as STEP block -3, LMPTP block -2, Scp-1 inhibitor 65*, SUMO1 PPI mod -3, DNMT1 block 1, Casp6 inh 5, Scp-1 conf -2 and Scp-1 MG ctr -8.
For CC(C)OC(=O)CC1C(=O)NCCN1C(=S)NC(=O)CCc1ccccc1 (stereo unspecified) the results were STEP block -2, LMPTP block -1, Scp-1 inhibitor -7, SUMO1 PPI mod 2, DNMT1 block 4, Casp6 inh -5, Scp-1 conf -16 and Scp-1 MG ctr -16.
`Cc1cccc(OCCOCCN2CCOCC2)c1C` gave STEP block 2, LMPTP block 0, Scp-1 inhibitor 51*, SUMO1 PPI mod 3, DNMT1 block 2, Casp6 inh 1, Scp-1 conf -16 and Scp-1 MG ctr -13.
C[C@H](CO)N1C[C@H](C)[C@@H](CN(C)C(=O)Nc2ccccc2)Oc2ccc(NS(=O)(=O)c3cn(C)cn3)cc2C1=O was read as STEP block 2, LMPTP block -2, Scp-1 inhibitor 71*, SUMO1 PPI mod 5, DNMT1 block 12, Casp6 inh 3, Scp-1 conf 0 and Scp-1 MG ctr -10.
`O=C(O)C1CC=CCC1C(=O)N1CCc2ccccc21` (stereo unspecified) gave STEP block 5, LMPTP block 1, Scp-1 inhibitor 52*, SUMO1 PPI mod -2, DNMT1 block 33, Scp-1 conf 49*, Scp-1 MG ctr 0 and Scp1 DSF 0.
`O=C(NNC1=Nc2ccccc2SC1)c1ccccc1F` gave STEP block 2, LMPTP block -1, Scp-1 inhibitor 0, SUMO1 PPI mod 1, DNMT1 block 0 and Casp6 inh 2.
`CCc1noc(C)c1C(=O)NCCc1ccccc1` gave STEP block 3, LMPTP block -1, Scp-1 inhibitor -7, SUMO1 PPI mod 0, DNMT1 block 3 and Casp6 inh -2.
For NC(=O)COC(=O)c1cc(S(=O)(=O)N2CCOCC2)ccc1N1CCCCC1 the results were STEP block 4, LMPTP block -3, Scp-1 inhibitor -19, SUMO1 PPI mod 0 and DNMT1 block -1.
`C=CCSc1nnc(NC(=O)CSc2nc(CCC)cc(=O)[nH]2)s1` gave STEP block -2, LMPTP block -1, Scp-1 inhibitor 53*, SUMO1 PPI mod 0, DNMT1 block -1, Scp-1 conf 7 and Scp-1 MG ctr -5.
`CN(C)S(=O)(=O)N(CC(=O)N1CCN(c2ccccc2)CC1)c1ccccc1` gave STEP block -2, LMPTP block 0, Scp-1 inhibitor -5, SUMO1 PPI mod 2, DNMT1 block 0 and Casp6 inh 3.
`CC(=O)Nc1ccc(S(=O)(=O)N2CCN(C(=O)c3ncoc3-c3ccccc3)CC2)cc1` gave STEP block -3, LMPTP block 0, Scp-1 inhibitor -1, SUMO1 PPI mod 1, DNMT1 block 1 and Casp6 inh 0.
COc1ccc(OC)c(/C=c2\sc3nc(-c4cccs4)nn3c2=O)c1 was read as STEP block -8, LMPTP block 1, Scp-1 inhibitor -7, SUMO1 PPI mod 11, DNMT1 block -3 and Casp6 inh 1.
Screening O=C1C(Cl)=C(N2CCCCCC2)C(=O)N1c1ccc(Cl)cc1 returned STEP block 20, LMPTP block 2, Scp-1 inhibitor -5, SUMO1 PPI mod -21, DNMT1 block 1 and Casp6 inh -2.
`Cn1c(=O)[nH]c(=O)c2c1nc(SCCN1CCCCC1)n2Cc1ccccc1` gave STEP block -2, LMPTP block -2, Scp-1 inhibitor -1, SUMO1 PPI mod 1 and DNMT1 block -1.
